High-throughput results from PubChem BioAssay.
EphB4 ephrin blk – blocks human EphB4 binding to ephrin-B2 | P54760 | inhibition, % at 7 µM | actives 0.15% (n = 97,000) | EphB4 LBD / TNYL-RAW-Alexa532 peptide, fluorescence polarization;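 active means inhibition above the screen-wide mean inhibition plus 3 SD, cut at about 15% in these data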
Rev-RRE block – disrupts HIV-1 Rev binding to RRE RNA; P05866; actives 0.79% (n = 97,000); inhibition, % at 8 µM; Rev peptide-RRE RNA binding, FRET;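 active means inhibition above the screen-wide mean plus 3 SD, cut at about 35% in these data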
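System: Cy5-labelled duplex RRE RNA binding fluorescein-labelled HIV Rev peptide; Signal: fluorescein-to-Cy5 FRET, 480 nm excitation; Also added: labelled Rev peptide; Compound: one concentration, 8 µM nominal; Buffer or medium: HEPES pH 7.5 salt buffer with EDTA; Read-out: % inhibition of FRET ratio versus controls; Schedule: 5 min preincubation and 15 min binding, 25 °C.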
Plk1 PBD FP – inhibitors of human Plk1 polo box domain binding; Plk1 PBD phosphopeptide binding, fluorescence polarization; inhibition, %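 (tested at about 20 µM)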; actives 0.13% (n = 97,000); in the data active means inhibition above about 34%, passing the limit was not always enough
FAK blocker – inhibitors of human focal adhesion kinase. Q05397. biochemical FAK kinase activity assay. inhibition, %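 (tested at 7 µM)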. actives 0.84% (n = 97,000); in the data active means inhibition above about 19%
PLK1 inh – inhibitors of human PLK1 kinase | P53350 | actives 0.53% (n = 97,000) | AID 619 | inhibition, % at 10 µM | recombinant PLK1 kinase, TR-FRET peptide phosphorylation;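 active means inhibition of 50% or more in the single-concentration screen; inactive means inhibition below 50%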
DAT uptake mod – modulates human dopamine transporter uptake under cocaine. Q01959. actives 1.3% (n = 110,000). B-score at 10 µM. LLC-PK1 hDAT cells, [14C]-dopamine uptake with cocaine IC80; actives deviate in either direction;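 active means Z score or B-score, a plate-position-corrected score, falls beyond the plate's 99.7% confidence bounds, in either direction; inactive means both scores lie inside the 99.7% bounds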
Target sequence (Q01959 whole entry, looked up): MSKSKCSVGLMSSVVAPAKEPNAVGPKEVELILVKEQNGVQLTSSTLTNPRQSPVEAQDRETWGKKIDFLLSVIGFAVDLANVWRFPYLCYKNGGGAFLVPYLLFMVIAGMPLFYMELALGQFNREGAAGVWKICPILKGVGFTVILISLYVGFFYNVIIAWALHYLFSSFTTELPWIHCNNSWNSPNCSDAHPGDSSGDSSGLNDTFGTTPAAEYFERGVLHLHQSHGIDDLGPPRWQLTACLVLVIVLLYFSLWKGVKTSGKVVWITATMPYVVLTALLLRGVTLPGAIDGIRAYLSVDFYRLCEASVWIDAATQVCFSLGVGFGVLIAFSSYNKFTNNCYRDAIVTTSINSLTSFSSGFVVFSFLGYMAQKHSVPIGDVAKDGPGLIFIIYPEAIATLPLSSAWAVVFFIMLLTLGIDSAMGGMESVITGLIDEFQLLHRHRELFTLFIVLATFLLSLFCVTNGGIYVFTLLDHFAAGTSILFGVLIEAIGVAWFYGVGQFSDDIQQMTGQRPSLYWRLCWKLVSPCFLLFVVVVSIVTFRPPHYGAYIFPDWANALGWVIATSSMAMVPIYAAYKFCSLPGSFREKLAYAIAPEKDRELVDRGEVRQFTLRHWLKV
PLK1 confirm – confirmation of human PLK1 kinase inhibitors; shares compounds with PLK1 inh; recombinant PLK1 kinase, TR-FRET peptide phosphorylation; inhibition, % at 10 µM; actives 20% (n = 210); AID 744;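 active means inhibition at or above 50% in each of two repeat confirmation tests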
TR-FRET interf – interferes with the Plk1 assay readout, not true inhibition | shares compounds with PLK1 inh | Plk1 TR-FRET assay interference, compound added post-reaction | inhibition (interference), % at 10 µM | 210 tested, under 10 active | AID 756;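 active means both duplicate runs show 50% or greater inhibition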
Redox H2O2 DR – generates H2O2 by redox cycling, flagging false Plk1 PBD hits; 120 tested, under 10 active; EC50, µM; AID 876; shares compounds with Plk1 PBD FP; redox cycling H2O2 generation, DTT, counter-screen; call rule not given here
Of the large screens only hits and unclear results are named; the others gave an inactive call (follow-up assays come after a bar, where shown). Hits are enriched below; roughly 3.2% of the tested compounds scored in any of these assays.

Cc1noc(/C=C/N(C)C)c1S(=O)(=O)N1CCCC(C(=O)NCCC2=CCCCC2)C1 (stereo unspecified)	none (no result: DAT uptake mod)
O=C(Cc1ccc(Cl)cc1)NCCN1CCCC1	Plk1 PBD FP 48 | Redox H2O2 DR inactive
Cc1ccc(NC2=C/C(=N\S(=O)(=O)c3cccs3)c3ccccc3C2=O)c(C)c1	Plk1 PBD FP 62, FAK blocker 41 | Redox H2O2 DR inactive
COc1ccc(Cn2c(=O)sc3ccccc32)cc1	Plk1 PBD FP 54 | Redox H2O2 DR inactive
CN(C)S(=O)(=O)c1ccc(C(=O)OCC(=O)c2ccc(OC(F)F)cc2OC(F)F)cc1	none
O=c1cc(CSc2nc3cc(Cl)ccc3o2)nc2sccn12	none
CCOC(=O)c1ccc(NS(=O)(=O)N2CCCCCC2)cc1	none
COC(=O)c1ccc(Cl)c(NC(=O)c2ccc(-c3ccccc3)cc2)c1	none
Cc1ccccc1Oc1ncnc2oc(-c3ccccc3)cc12	Plk1 PBD FP 68 | Redox H2O2 DR inactive
Cc1cc(C)n(-c2nnc3n2N=C(c2ccccc2)CS3)n1	Plk1 PBD FP 46 | Redox H2O2 DR inactive
Cc1cc(C)cc(OCC(O)CN2C(=O)NC(C)(C)C2=O)c1 (stereo unspecified)	PLK1 inh 72 | PLK1 confirm inactive | TR-FRET interf inactive
CCCCn1nc(C(=O)O)ccc1=O	none
O=C(O)c1ccc2c(c1)[C@@H]1C=CC[C@@H]1[C@H](c1ccccn1)N2	PLK1 inh 72 | PLK1 confirm 59 | TR-FRET interf inactive
COc1cc(S(=O)(=O)N2CCCCCC2)ccc1-n1cnnn1	Plk1 PBD FP 38 | Redox H2O2 DR inactive
CCC(=O)n1nc(-c2ccc(Cl)cc2)nc1NCc1ccccc1	none
O=C(NC1(C(F)(F)F)NC(=O)N(CC2CCCCC2)C1=O)c1ccco1 (stereo unspecified)	Plk1 PBD FP 63 | Redox H2O2 DR inactive
COCC(C)n1c(SCC(=O)NC(=O)Nc2ccc3c(c2)OCCO3)nc2ccccc2c1=O (stereo unspecified)	none
Cc1ccc(C(=O)Nc2cnc3sc(C)nn3c2=O)cc1	Plk1 PBD FP 34 | Redox H2O2 DR inactive
CC(c1ccccc1)N1C(=O)CC(Sc2ncccc2C(=O)O)C1=O (stereo unspecified)	none
C=CCSc1nccc(-c2cc(Cl)sc2Cl)n1	Plk1 PBD FP 46 | Redox H2O2 DR inactive
COC(=O)c1scc(C)c1NC(=O)C1CCCCC1	none
CCN1C(=O)C(O)(CC(=O)c2ccc3c(c2)OCCO3)c2ccccc21 (stereo unspecified)	PLK1 inh 72 | PLK1 confirm inactive | TR-FRET interf inactive
CN(CCNC(=O)c1cn(C)c2ccc(S(=O)(=O)N(C)C)cc2c1=O)CCc1ccccc1	PLK1 inh 75 | PLK1 confirm inactive | TR-FRET interf inactive
Cc1nc2cccc(C(=O)NCc3ccccc3)c2o1	none
COc1ccc(OCC(=O)Nc2cccc(-c3nc4ccccc4o3)c2)cc1	none
Cc1ccc(-c2noc(C3CCCN(C(=O)c4c(F)cccc4F)C3)n2)cc1 (stereo unspecified)	PLK1 inh 125 | PLK1 confirm inactive | TR-FRET interf inactive
Cc1cn(Cc2ccccc2)c(=O)[nH]c1=O	none
CC1(C)c2[nH]c3ccccc3c2C[C@@H]2C(=O)N(c3ccc(F)cc3F)C(=O)N21	none (no result: EphB4 ephrin blk, Rev-RRE block, Plk1 PBD FP, FAK blocker, PLK1 inh)
CN1CCN(C(=O)CN(Cc2ccccc2)S(C)(=O)=O)CC1	none
CCOc1ccc(N2Nc3n[nH]c(N)c3N2)cc1	PLK1 inh 78 | PLK1 confirm 68 | TR-FRET interf inactive
O=C(Nc1cccn(Cc2c(Cl)cccc2Cl)c1=O)c1c(Cl)cccc1Cl	Plk1 PBD FP 51 | Redox H2O2 DR inactive
Cc1[nH]n(-c2ccccc2)c(=O)c1C(C[N+](=O)[O-])c1ccc(Br)cc1 (stereo unspecified)	PLK1 inh 101 | PLK1 confirm inactive | TR-FRET interf inactive
COCCOC(=O)c1c(C)oc2ccc(NS(=O)(=O)c3ccccc3)cc12	none
CCc1cccc(NC(=O)Cc2cn(C)c3ccccc23)c1	none
CC(C)(C)NC(=O)CC(CC(=O)O)c1ccccc1 (stereo unspecified)	Plk1 PBD FP 45 | Redox H2O2 DR inactive
COc1ccc(N2CC(C(=O)NCc3ccccc3)CC2=O)cc1 (stereo unspecified)	none (no result: EphB4 ephrin blk, Rev-RRE block, Plk1 PBD FP, FAK blocker, PLK1 inh)
COc1ccc(C(=O)N2CCOCC2)cc1Br	PLK1 inh 130 | PLK1 confirm inactive | TR-FRET interf inactive
CCOC(=O)C1=C(C)N(CCCC(=O)O)C(=O)NC1c1ccc2ccccc2c1 (stereo unspecified)	none (no result: EphB4 ephrin blk, Rev-RRE block, Plk1 PBD FP, FAK blocker, PLK1 inh)
CN(C)c1ccc(C(=O)Nc2nc3c(s2)CCCC3)cc1	Plk1 PBD FP 46 | Redox H2O2 DR inactive
N#CCSc1nccc(-c2cc(Cl)sc2Cl)n1	none
O=C(CSc1n[nH]c(-c2ccncc2)n1)c1ccccc1	none
Nc1ncnc(Nc2cccc(C(F)(F)F)c2)n1	PLK1 inh 77 | PLK1 confirm 74 | TR-FRET interf inactive
Cc1ccc(C(=O)c2c[nH]c(C(=O)NCCCN3CCOCC3)c2)cc1	Plk1 PBD FP 58 | Redox H2O2 DR inactive
CC(=O)N1CCc2cc(Br)cc(S(=O)(=O)NCc3ccccn3)c21	Plk1 PBD FP 56 | Redox H2O2 DR inactive
CS(=O)(=O)Cc1nc2ccccc2oc1=O	none
c1ccc(NCc2nnc3n2CCCCC3)cc1	Plk1 PBD FP 45, DAT uptake mod 1.9 | Redox H2O2 DR inactive
CCC(=O)Nc1ccc(-c2nnc(SCC(=O)Nc3nccs3)n2C)cc1	Plk1 PBD FP 47 | Redox H2O2 DR inactive
COc1ccc(NC(=O)CCCn2c(=O)[nH]c3ccccc3c2=O)cc1	none
CC(=O)N(/N=C1\Sc2ccccc2C1=O)c1ccccc1	Plk1 PBD FP 101 | Redox H2O2 DR inactive
COc1ccc(-c2nn(C)c3sc(C(=O)N4CCOCC4)cc23)cc1OC	none (no result: EphB4 ephrin blk, Rev-RRE block, Plk1 PBD FP, FAK blocker, PLK1 inh)
Cc1cccc(NC(=O)c2cc(-c3ccco3)nc3ccccc23)n1	none
O=C(CNS(=O)(=O)c1ccc(Br)s1)N1CCCC1	Plk1 PBD FP 44 | Redox H2O2 DR inactive
Cc1cc(C)n(C(=O)c2ccc(S(=O)(=O)N3CCOCC3)cc2)n1	none
CC(C)Sc1nc(N2CCOCC2)c2c(c1C#N)CC(C)(C)N(C)C2	Plk1 PBD FP 48 | Redox H2O2 DR inactive
COC(=O)c1coc(-c2ccc(C)cc2)c1C(=O)OC	none
